Source: PMC5519285 (Pharmacology, biochemistry, and behavior, 2017)
Entries after “also recorded” stand apart in the source; their conditions may differ. Where two headings read alike, the source gives them in different places. Marks after values point to notes of the source that are not given here.

Tests used:
rats [1] = test: Pentylenetetrazole; assay type: in vivo, rat; details: i.p.
Procedure, shortened: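 Male Sprague Dawley rats (90–110 g), test compound suspended in 1% hydroxyethylcellulose/0.05% tween 80/0.05% antifoam, given 30 mg/kg i.p. 30 min before testing. Percent of rats without clonic convulsions recorded, 5 rats/group (vehicle 20), Fisher's exact test.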

rats [2] = details: cited from earlier work
[3] = ref Poe et al., 2016; cited from earlier work
hGABAAR (α2β3γ2) = hGABAAR (α2β3γ2) (Homo sapiens, UniProt P18507+P47869); assay type: cell-based
hGABAAR (α3β3γ2) = hGABAAR (α3β3γ2) (Homo sapiens, UniProt P18507+P34903); assay type: cell-based
hGABAAR (α5β3γ2) = hGABAAR (α5β3γ2) (Homo sapiens, UniProt P18507+P31644); assay type: cell-based
mice = details: ref Lewter et al., 2017; cited from earlier work
hGABAAR (α1β3γ2) = hGABAAR (α1β3γ2) (Homo sapiens, UniProt P14867+P18507); assay type: cell-based; details: HEK293 cells, human α1β3γ2, peak GABA EC15-evoked current
Sequence of hGABAAR (α1β3γ2) (P14867 28-456): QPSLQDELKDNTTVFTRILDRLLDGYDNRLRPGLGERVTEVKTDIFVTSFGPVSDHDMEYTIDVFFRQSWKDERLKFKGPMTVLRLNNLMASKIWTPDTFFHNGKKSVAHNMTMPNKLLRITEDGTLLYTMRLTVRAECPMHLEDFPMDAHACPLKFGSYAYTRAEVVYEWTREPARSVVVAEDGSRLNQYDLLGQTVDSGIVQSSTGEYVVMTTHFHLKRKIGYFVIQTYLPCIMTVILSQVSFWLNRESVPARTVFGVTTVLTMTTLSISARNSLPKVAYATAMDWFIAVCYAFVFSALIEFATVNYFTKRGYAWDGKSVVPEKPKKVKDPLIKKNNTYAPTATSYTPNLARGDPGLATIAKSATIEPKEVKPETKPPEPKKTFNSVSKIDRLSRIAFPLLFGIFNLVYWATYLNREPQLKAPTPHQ
Sequence of hGABAAR (α1β3γ2) (P28472 26-473 partner): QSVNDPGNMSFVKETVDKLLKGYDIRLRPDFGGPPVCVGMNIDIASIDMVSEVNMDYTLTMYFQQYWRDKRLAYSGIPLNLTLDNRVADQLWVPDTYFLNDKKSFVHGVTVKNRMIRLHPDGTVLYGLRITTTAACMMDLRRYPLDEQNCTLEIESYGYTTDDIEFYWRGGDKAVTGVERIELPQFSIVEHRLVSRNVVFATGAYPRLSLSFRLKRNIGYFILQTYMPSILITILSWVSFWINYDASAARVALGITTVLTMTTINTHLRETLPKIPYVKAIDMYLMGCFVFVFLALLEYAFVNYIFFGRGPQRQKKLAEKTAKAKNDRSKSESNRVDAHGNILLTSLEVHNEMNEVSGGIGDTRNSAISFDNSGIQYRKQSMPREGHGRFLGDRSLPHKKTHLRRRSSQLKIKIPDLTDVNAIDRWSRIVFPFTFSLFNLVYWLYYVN
Sequence of hGABAAR (α1β3γ2) (P18507 40-475): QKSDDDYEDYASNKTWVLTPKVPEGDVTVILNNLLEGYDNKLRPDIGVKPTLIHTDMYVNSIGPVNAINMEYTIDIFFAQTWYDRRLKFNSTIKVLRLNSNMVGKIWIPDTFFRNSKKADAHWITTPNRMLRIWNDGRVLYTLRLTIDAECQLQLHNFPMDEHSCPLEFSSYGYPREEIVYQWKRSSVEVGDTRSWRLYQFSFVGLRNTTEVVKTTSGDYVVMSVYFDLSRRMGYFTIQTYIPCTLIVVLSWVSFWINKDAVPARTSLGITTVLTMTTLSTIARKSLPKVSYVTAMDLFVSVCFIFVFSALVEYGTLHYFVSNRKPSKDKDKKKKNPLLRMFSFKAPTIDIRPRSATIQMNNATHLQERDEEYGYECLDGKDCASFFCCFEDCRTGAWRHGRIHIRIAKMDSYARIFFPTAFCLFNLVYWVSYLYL

Sequence of hGABAAR (α3β3γ2) (P34903 29-492): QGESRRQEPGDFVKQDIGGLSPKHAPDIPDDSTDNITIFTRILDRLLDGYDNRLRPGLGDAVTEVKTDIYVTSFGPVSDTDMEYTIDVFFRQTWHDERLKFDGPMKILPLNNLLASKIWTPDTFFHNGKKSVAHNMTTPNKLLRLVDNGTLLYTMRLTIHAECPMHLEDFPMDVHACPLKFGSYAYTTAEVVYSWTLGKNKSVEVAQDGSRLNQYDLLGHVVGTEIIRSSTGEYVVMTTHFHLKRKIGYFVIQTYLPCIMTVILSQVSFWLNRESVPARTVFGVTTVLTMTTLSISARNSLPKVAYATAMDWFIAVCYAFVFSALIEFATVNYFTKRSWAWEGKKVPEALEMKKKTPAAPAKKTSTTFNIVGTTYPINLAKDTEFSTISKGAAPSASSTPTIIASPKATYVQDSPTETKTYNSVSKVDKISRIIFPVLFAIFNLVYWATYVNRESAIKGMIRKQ
Sequence of hGABAAR (α3β3γ2) (P28472 26-473 partner): as the sequence (P28472 26-473 partner) above
Sequence of hGABAAR (α3β3γ2) (P18507 40-475): as the sequence (P18507 40-475) above
Sequence of hGABAAR (α5β3γ2) (P31644 32-462): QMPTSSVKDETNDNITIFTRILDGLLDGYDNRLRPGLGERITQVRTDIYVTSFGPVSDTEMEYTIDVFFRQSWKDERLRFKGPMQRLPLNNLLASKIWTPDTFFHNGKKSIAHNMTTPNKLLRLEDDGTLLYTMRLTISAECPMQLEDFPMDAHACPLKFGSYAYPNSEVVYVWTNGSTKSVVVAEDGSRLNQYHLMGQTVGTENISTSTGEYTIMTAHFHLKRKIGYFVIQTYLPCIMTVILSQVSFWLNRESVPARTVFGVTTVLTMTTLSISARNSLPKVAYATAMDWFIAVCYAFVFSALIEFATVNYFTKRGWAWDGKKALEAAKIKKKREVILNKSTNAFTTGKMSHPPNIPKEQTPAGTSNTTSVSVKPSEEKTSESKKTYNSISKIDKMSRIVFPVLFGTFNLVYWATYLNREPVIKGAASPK
Sequence of hGABAAR (α5β3γ2) (P28472 26-473 partner): as the sequence (P28472 26-473 partner) above
Sequence of hGABAAR (α5β3γ2) (P18507 40-475): as the sequence (P18507 40-475) above
Sequence of hGABAAR (α2β3γ2) (P47869 29-451): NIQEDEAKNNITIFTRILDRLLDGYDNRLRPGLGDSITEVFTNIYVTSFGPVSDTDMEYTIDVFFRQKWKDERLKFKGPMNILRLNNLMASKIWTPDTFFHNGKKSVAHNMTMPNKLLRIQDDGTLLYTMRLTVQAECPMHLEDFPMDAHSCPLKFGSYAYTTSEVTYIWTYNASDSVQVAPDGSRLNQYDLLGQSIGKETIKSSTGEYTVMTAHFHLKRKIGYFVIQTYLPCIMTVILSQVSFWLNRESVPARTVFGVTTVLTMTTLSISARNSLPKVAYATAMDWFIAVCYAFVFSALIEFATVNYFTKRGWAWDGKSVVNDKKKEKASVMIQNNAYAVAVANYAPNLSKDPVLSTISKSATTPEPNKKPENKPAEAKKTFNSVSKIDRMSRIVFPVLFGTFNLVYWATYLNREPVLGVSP
Sequence of hGABAAR (α2β3γ2) (P28472 26-473 partner): as the sequence (P28472 26-473 partner) above
Sequence of hGABAAR (α2β3γ2) (P18507 40-475): as the sequence (P18507 40-475) above

Compound: C#Cc1ccc2c(c1)C(c1ccccn1)=NCc1c(C(=O)OCC)ncn1-2 [HZ-166]
- reduction of convulsions induced by PTZ (rats [1]; 30 mg/kg): 60%
- activity in Vogel conflict test (punished drinking) (rats [2]; ref Poe et al., 2016): not active
- marble-burying [3]: decreased marble-burying

Compound: NCCCC(=O)O [GABA]
- average maximum negative current amplitude (hGABAAR (α2β3γ2); saturating concentration of GABA, α2β3γ2): 0.8 nA
- average maximum negative current amplitude (hGABAAR (α3β3γ2); saturating concentration of GABA, α3β3γ2): 1.0 nA
- average maximum negative current amplitude (hGABAAR (α5β3γ2); saturating concentration of GABA, α5β3γ2): 0.9 nA

Compound: C#Cc1ccc2c(c1)C(c1ccccn1)=NCc1c(-c3cnco3)ncn1-2 [Compound 9, 5-(8-Ethynyl-6-(pyridin-2-yl)-4H-benzo[f]imidazo[1,5-a][1,4]diazepin-3-yl)oxazole]
- activity in Vogel conflict test (punished drinking) (rats [2]; ref Poe et al., 2016, listed as KRM-II-81): increased punished drinking; also recorded: efficacious
- acid-induced pain behaviors (mice): attenuated acid-induced pain behaviors

Compound: CN1C(=O)CN=C(c2ccccc2)c2cc(Cl)ccc21 [Diazepam, diazepam]
- GABAA-a1 Max (%GABA) (hGABAAR (α1β3γ2)): 171.9 %GABA
- GABAA-a2 Max (%GABA) (hGABAAR (α2β3γ2); HEK293 cells, human α2β3γ2, peak GABA EC15-evoked current): 203.4 %GABA
- GABAA-a3 Max (%GABA) (hGABAAR (α3β3γ2); HEK293 cells, human α3β3γ2, peak GABA EC15-evoked current): 265.6 %GABA
- GABAA-a5 Max (%GABA) (hGABAAR (α5β3γ2); HEK293 cells, human α5β3γ2, peak GABA EC15-evoked current): 220.7 %GABA

Compound: CCCC(CCC)C(=O)O [Valpro, valproic acid]
- Anticonvulsant Effect (percent of animals protected, no clonic convulsions) (rats [1]; valproic acid 300 mg/kg, 35 mg/kg pentylenetetrazole s.c.): 100 ^* percent
